The text below walks through data of ChEMBL document CHEMBL3763066, “Potent μ-Opioid Receptor Agonists from Cyclic Peptides Tyr-c[D-Lys-Xxx-Tyr-Gly]: Synthesis, Biological, and Structural Evaluation” (J Med Chem, 2016).

pIC50, pKi: −log10 of the molar value. Where a SMILES comes first, the peptide text is derived from it. Bridges are numbered along the chain shown (N, C = ends). [ ]: non-standard residue; d: D form. 2Abz = Nc1ccccc1C(=O)O; Dap = NC[C@H](N)C(=O)O Some results are limits rather than exact numbers.

For assay [1], the target named is Kappa-type opioid receptor (Cavia porcellus, UniProt P41144). The experiment in a line: Displacement of [3H]U69,593 from guinea pig KOR after 2 hrs by liquid scintillation counting method. Background: Loss of bound radioactivity is the signal in a displacement assay; it reports binding, not function.
A short description of assay [2]: Selectivity ratio of Ki for guinea pig KOR to Ki for rat cortical MOR. An outline of the steps: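 KOR: guinea pig cortex and cerebellum membranes in 50 mM Tris pH 7.4, 10 mM MgCl2, 200 μM PMSF, with 2 nM [3H]U69,593, 2 h at 25 °C; U50,488 defined nonspecific binding. […] Both used GF/B filtration and scintillation counting. The ratio is Ki(KOR)/Ki(MOR).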
The species entered for the next assay is Rattus norvegicus. As to the kind of experiment: Selectivity ratio of Ki for rat cortical DOR to Ki for rat cortical MOR.
Assay [3] concerns the target T1, Mu-type opioid receptor (Homo sapiens, UniProt P35372). The format is cell-based, CHO.
The target of assay [4] is Mu-type opioid receptor (Rattus norvegicus, UniProt P33535). As to the kind of experiment: Displacement of [3H]DAMGO from rat cortical MOR by liquid scintillation counting method.
Assay [5] addresses Delta-type opioid receptor (Rattus norvegicus, UniProt P33533). The experiment in a line: Displacement of [3H]DPDPE from rat cortical DOR after […] by liquid scintillation counting method.
Assay [6] concerns the target T1, Mu-type opioid receptor. As to the kind of experiment: Potency index, ratio of morphine EC50 to compound EC50 for human MOR. Summed up: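 CHO cells expressing human MOR were seeded 1 day before the assay. Cells were loaded with membrane-potential blue dye in HBSS/20 mM HEPES pH 7.4 for 45 min at 37 °C, then compound was added. Fluorescence (ex 530, em 550–565 nm) was read every 3 s for 60 s, taking maximum minus minimum response. The index is morphine EC50 divided by compound EC50.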

Chain of Delta-type opioid receptor (P33533 whole entry): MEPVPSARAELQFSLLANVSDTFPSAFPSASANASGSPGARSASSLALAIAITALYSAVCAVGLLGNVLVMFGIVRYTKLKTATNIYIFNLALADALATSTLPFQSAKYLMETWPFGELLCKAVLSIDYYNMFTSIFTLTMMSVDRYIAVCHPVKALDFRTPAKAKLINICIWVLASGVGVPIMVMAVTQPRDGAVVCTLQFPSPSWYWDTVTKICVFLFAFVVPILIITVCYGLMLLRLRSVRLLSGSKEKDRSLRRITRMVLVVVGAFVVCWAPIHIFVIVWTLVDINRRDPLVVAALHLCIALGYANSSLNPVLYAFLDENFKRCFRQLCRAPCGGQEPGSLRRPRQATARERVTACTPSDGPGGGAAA
T1 sequence (P35372 whole entry): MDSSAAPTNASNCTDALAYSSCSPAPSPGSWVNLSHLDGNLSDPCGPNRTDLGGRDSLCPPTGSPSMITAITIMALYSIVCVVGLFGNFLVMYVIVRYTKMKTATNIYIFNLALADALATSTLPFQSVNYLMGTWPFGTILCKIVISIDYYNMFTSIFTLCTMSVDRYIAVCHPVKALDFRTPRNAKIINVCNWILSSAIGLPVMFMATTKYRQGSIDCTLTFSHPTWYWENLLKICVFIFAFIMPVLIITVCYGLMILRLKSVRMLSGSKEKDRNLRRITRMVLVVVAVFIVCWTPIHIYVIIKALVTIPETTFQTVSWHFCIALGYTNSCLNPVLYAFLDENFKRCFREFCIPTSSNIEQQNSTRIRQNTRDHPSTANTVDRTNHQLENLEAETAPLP
Chain of Mu-type opioid receptor (Rattus norvegicus, UniProt P33535) (P33535 whole entry): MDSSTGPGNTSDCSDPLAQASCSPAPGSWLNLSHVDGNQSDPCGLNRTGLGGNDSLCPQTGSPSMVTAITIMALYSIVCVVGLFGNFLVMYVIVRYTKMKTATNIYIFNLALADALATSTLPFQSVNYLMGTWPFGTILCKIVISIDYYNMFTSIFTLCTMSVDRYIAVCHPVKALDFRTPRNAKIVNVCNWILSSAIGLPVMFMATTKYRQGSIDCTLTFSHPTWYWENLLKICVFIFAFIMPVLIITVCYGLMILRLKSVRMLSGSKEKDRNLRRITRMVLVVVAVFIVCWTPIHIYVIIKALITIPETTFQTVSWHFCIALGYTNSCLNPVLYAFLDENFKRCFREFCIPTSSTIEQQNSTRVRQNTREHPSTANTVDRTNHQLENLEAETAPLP
Chain of Kappa-type opioid receptor (P41144 whole entry): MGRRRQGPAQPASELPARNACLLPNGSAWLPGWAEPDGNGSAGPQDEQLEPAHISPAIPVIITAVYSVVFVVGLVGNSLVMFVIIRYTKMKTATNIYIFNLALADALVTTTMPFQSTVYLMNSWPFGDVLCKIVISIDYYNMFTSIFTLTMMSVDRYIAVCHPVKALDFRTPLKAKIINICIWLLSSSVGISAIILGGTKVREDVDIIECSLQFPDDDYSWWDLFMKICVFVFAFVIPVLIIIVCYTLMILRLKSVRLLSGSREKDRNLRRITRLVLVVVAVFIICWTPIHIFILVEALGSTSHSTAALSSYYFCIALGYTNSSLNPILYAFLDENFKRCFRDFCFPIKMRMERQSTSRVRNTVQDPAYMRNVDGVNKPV

For `Nc1ccccc1C(=O)NC[C@@H]1NC(=O)[C@H](NC(=O)[C@@H](N)Cc2ccc(O)cc2)CCCCNC(=O)CNC(=O)[C@H](Cc2ccc(O)cc2)NC1=O` (H-Y[dK][Dap](2Abz)YG; lactam 2-C), the negative-log Ki (pKi) in assay [1] is 5.49. Moreover, the Ratio Ki in assay [2] worked out at 231; in the assay listed under Rattus norvegicus, 62.

On to `N=C(N)NCCC[C@@H]1NC(=O)[C@H](NC(=O)[C@@H](N)Cc2ccc(O)cc2)CCCCNC(=O)CNC(=O)[C@H](Cc2ccc(O)cc2)NC1=O`, for which the pKi in assay [1] is 5.07; at Mu-type opioid receptor [4], 7.76; in assay [5], less than 5.00. Also, the values for the Ratio Ki (in assay [2]; in the assay filed under Rattus norvegicus) were 406 and more than 805, respectively. Besides, the pIC50 at Mu-type opioid receptor [3] is 6.88.

Turning to `N[C@@H](Cc1ccc(O)cc1)C(=O)N[C@@H]1CCCCNC(=O)CNC(=O)[C@H](Cc2ccc(O)cc2)NC(=O)[C@H](Cc2cccnc2)NC1=O`, the pKi in assay [1] is 5.27; at Mu-type opioid receptor [4], 8.71; in assay [5] it was 5.89. The Ratio Ki came to 1320 in assay [2] and 658 in the assay filed under Rattus norvegicus. The molecule also gave a pIC50 at Mu-type opioid receptor [3] of 7.95.

For `N[C@@H](Cc1ccc(O)cc1)C(=O)N[C@@H]1CCCCNC(=O)CNC(=O)[C@H](Cc2ccc(O)cc2)NC(=O)[C@H](Cc2ccc(O)cc2)NC1=O`, the figures for the pKi (in assay [1]; on Mu-type opioid receptor [4]; in assay [5]) were less than 5.00, 6.94 and 6.77, respectively. Moreover, the Ratio Ki in assay [2] was more than 324; in the assay filed under Rattus norvegicus, 1.5. This molecule also showed a pIC50 against Mu-type opioid receptor [3] of 7.15.

Take `N[C@@H](Cc1ccc(O)cc1)C(=O)N[C@@H]1CCCCNC(=O)CNC(=O)[C@H](Cc2ccc(O)cc2)NC(=O)[C@H](Cc2ccncc2)NC1=O`: the figures for the pKi (in assay [1]; on Mu-type opioid receptor [4]; in assay [5]) were less than 5.00, 8.04 and 5.64, respectively. Moreover, the Ratio Ki in assay [2] came out at 1100; in the assay listed under Rattus norvegicus it was 247. The same molecule gave a pIC50 against Mu-type opioid receptor [3] of 7.49.

Take `NC(=O)NCCC[C@@H]1NC(=O)[C@H](NC(=O)[C@@H](N)Cc2ccc(O)cc2)CCCCNC(=O)CNC(=O)[C@H](Cc2ccc(O)cc2)NC1=O`: the pKi in assay [1] was 5.07; at Mu-type opioid receptor [4] it was 8.04; in assay [5] it was 5.48. In addition, the Ratio Ki in assay [2] is 760; in the assay listed under Rattus norvegicus, 367. At Mu-type opioid receptor [3], this molecule gave a pIC50 of 7.17.

As to `N[C@@H](Cc1ccc(O)cc1)C(=O)N[C@@H]1CCCCNC(=O)CNC(=O)[C@H](Cc2ccc(O)cc2)NC(=O)[C@H](Cc2ccccc2)NC1=O`, the pKi in assay [1] was 5.35; on Mu-type opioid receptor [4], 9.00; in assay [5], 7.41. Also, the Ratio EC50 at Mu-type opioid receptor [6] stood at 3. Besides, the results for the Ratio Ki (in assay [2]; in the assay filed under Rattus norvegicus) were 4520 and 39, respectively. Further, the pIC50 at Mu-type opioid receptor [3] was 8.64.

As to `N[C@@H](Cc1ccc(O)cc1)C(=O)N[C@@H]1CCCCNC(=O)CNC(=O)[C@H](Cc2ccc(O)cc2)NC(=O)[C@H](Cc2c[nH]c3ccccc23)NC1=O`, the figures for the pKi (in assay [1]; on Mu-type opioid receptor [4]; in assay [5]) were 5.09, 8.70 and 7.00, respectively. Further, the Ratio Ki in assay [2] was found to be 2940; in the assay filed under Rattus norvegicus it was 50. The pIC50 on Mu-type opioid receptor [3] was 7.62.

Usually pKi stands for the negative decadic logarithm of the Ki, by convention in mol/L. The low end stands for a high Ki, the high end for a low Ki. In general, pIC50 refers to the negative decadic logarithm of the IC50, by convention in mol/L. A lower pIC50 goes with a large IC50.
